This passage reports Activity results from ChEMBL document CHEMBL3244063, “Pharmacology on rat ileum of certain 2-substituted 3-(dimethylamino)-5,6-dimethoxyindenes related to 5,6-(methylenedioxy)indene calcium antagonists” (1978).

Calls of active or inactive are those of the source. No cut-off for these calls is given here.

The test system of one assay is Heart. Description: Positive inotropic activity in perfused rabbit heart assessed as increase in force of contraction at 10^-6 M relative to control. It counts as functional, Oryctolagus cuniculus.
For assay [1], the species on record is Rattus norvegicus. Description: Agonist activity at calcium channel in albino rat ileum assessed as induction of spasmogenic action by measuring contraction of ileum at 10^-6 to 10^-5 M measured for 3 mins. It counts as tissue-based. In short, it runs like this: (§1)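 Isolated rat ileum strips in an organ bath, with a separate strip for each compound and concentration. A control contraction to PGF2α (3 × 10⁻⁷ M bath) or acetylcholine (10⁻⁶ M bath) is recorded, and the bath is washed three times. Contraction during the 3-min test-compound incubation, before spasmogen is added, is expressed as percent of the control spasmogen response. Mean ± SEM of four experiments.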

The species entered for assay [2] is Rattus norvegicus. Description: Antagonist activity at calcium channel in albino rat ileum assessed as inhibition of PGF-2alpha-induced spasmogenic action by measuring contraction of ileum at 10^-3 M preincubated for 3 mins followed by PGF-2alpha induction (reference value: 76 +/- 4%). It is filed as tissue-based. Also on record: scale not given: the % may be the effect or the level left.

The species entered for assay [3] is Rattus norvegicus. Description: Antagonist activity at calcium channel in albino rat ileum assessed as inhibition of acetylcholine-induced spasmogenic action by measuring contraction of ileum at 10^-5 acetylcholine induction (reference value: 80 +/- 5%). It is filed as tissue-based. Also on record: scale not given: the % may be the effect or the level left.
The species entered for assay [4] is Rattus norvegicus. Description: Antagonist activity at calcium channel in albino rat ileum assessed as inhibition of PGF-2alpha-induced spasmogenic action by measuring contraction of ileum at 10^-4 M preincubated for 3 mins followed by PGF-2alpha induction (reference value: 76 +/- 4%). Also on record: scale not given: the % may be the effect or the level left. It counts as tissue-based.

Assay [5] is filed under the species Rattus norvegicus. Description: Agonist activity at calcium channel in albino rat ileum assessed as induction of spasmogenic action by measuring contraction of ileum at 10^-3 M measured for 3 mins relative to PGF-2alpha. It is filed as tissue-based. The method, boiled down: as §1
The species entered for assay [6] is Rattus norvegicus. Description: Antagonist activity at calcium channel in albino rat ileum assessed as inhibition of PGF-2alpha-induced spasmogenic action by measuring contraction of ileum at 10^-5 M preincubated for 3 mins followed by PGF-2alpha induction (reference value: 76 +/- 4%). It is filed as tissue-based. Also on record: scale not given: the % may be the effect or the level left.

The species entered for assay [7] is Rattus norvegicus. Description: Antagonist activity at calcium channel in albino rat ileum assessed as inhibition of acetylcholine-induced spasmogenic action by measuring contraction of ileum at 10^-6 acetylcholine induction (reference value: 80 +/- 5%). It is filed as tissue-based. Also on record: scale not given: the % may be the effect or the level left.
For assay [8], the species on record is Rattus norvegicus. Description: Agonist activity at calcium channel in albino rat ileum assessed as induction of spasmogenic action by measuring contraction of ileum at 10^-3 M measured for 3 mins relative to acetylcholine. It counts as tissue-based. The method, boiled down: as §1
The species named for assay [9] is Rattus norvegicus. Description: Agonist activity at calcium channel in albino rat ileum assessed as induction of spasmogenic action by measuring contraction of ileum at 10^-4 M measured for 3 mins relative to acetylcholine. It is filed as tissue-based. In short, it runs like this:
as §1

The species entered for assay [10] is Rattus norvegicus. Description: Antagonist activity at calcium channel in albino rat ileum assessed as inhibition of acetylcholine-induced spasmogenic action by measuring contraction of ileum at 10^-4 acetylcholine induction (reference value: 80 +/- 5%). Also on record: scale not given: the % may be the effect or the level left. It is filed as tissue-based.

Assay [11] is filed under the species Rattus norvegicus. Description: Antagonist activity at calcium channel in albino rat ileum assessed as inhibition of acetylcholine-induced spasmogenic action by measuring contraction of ileum at 10^-3 acetylcholine induction (reference value: 80 +/- 5%). It is filed as tissue-based. Also on record: scale not given: the % may be the effect or the level left.

The species named for assay [12] is Rattus norvegicus. Description: Antagonist activity at calcium channel in albino rat ileum assessed as inhibition of PGF-2alpha-induced spasmogenic action by measuring contraction of ileum at 10^-6 M preincubated for 3 mins followed by PGF-2alpha induction (reference value: 76 +/- 4%). It is filed as tissue-based. Also on record: scale not given: the % may be the effect or the level left.

The species named for assay [13] is Rattus norvegicus. Description: Agonist activity at calcium channel in albino rat ileum assessed as induction of spasmogenic action by measuring contraction of ileum at 10^-4 M measured for 3 mins relative to PGF-2alpha. It counts as tissue-based. In short, it runs like this:
as §1

For `CCCC1=Cc2cc3c(cc2C1N(C)C)OCO3.Cl` (stereo not drawn), the Activity with Heart worked out at 36%.

As for `CCC1=Cc2cc(OC)c(OC)cc2C1N(C)C` (stereo not drawn), the result in the assay listed under Rattus norvegicus [1] was inactive. For the same compound, the Activity in the assay listed under Rattus norvegicus [2] amounted to 62%; in the assay listed under Rattus norvegicus [3], 105%; in the assay listed under Rattus norvegicus [4], 110%; in the assay listed under Rattus norvegicus [5], 77.3%; in the assay filed under Rattus norvegicus [6], 108%; in the assay listed under Rattus norvegicus [7] it was 105%. Further, the Activity came to 45.3% in the assay filed under Rattus norvegicus [8]; 28.9% in the assay filed under Rattus norvegicus [9]; 91.5% in the assay listed under Rattus norvegicus [10]; 51.3% in the assay listed under Rattus norvegicus [11]; 98.7% in the assay listed under Rattus norvegicus [12]; 74.7% in the assay listed under Rattus norvegicus [13].

As for `CCCCC1=Cc2cc(OC)c(OC)cc2C1N(C)C` (stereo not drawn), the outcome in the assay filed under Rattus norvegicus [1] was inactive. Also, the Activity in the assay filed under Rattus norvegicus [2] is 65.2%; in the assay listed under Rattus norvegicus [3], 108%; in the assay filed under Rattus norvegicus [4], 60.5%; in the assay filed under Rattus norvegicus [5], 58.1%; in the assay filed under Rattus norvegicus [6], 91.1%; in the assay filed under Rattus norvegicus [7] it was 104%. For the same compound, the Activity in the assay listed under Rattus norvegicus [8] turned out to be 46.7%; in the assay listed under Rattus norvegicus [9], 25.3%; in the assay listed under Rattus norvegicus [10], 78.6%; in the assay filed under Rattus norvegicus [11], 64.3%; in the assay listed under Rattus norvegicus [12], 101%; in the assay filed under Rattus norvegicus [13], 37.1%.

On to `COc1cc2c(cc1OC)C(N(C)C)C(C)=C2` (stereo not drawn), for which the outcome in the assay filed under Rattus norvegicus [1] was inactive. In addition, the Activity in the assay listed under Rattus norvegicus [2] was determined as 124%; in the assay listed under Rattus norvegicus [3], 113%; in the assay filed under Rattus norvegicus [4] it was 113%; in the assay filed under Rattus norvegicus [5] it was 119%; in the assay listed under Rattus norvegicus [6] it was 108%; in the assay listed under Rattus norvegicus [7], 113%. Further, the Activity was found to be 49.5% in the assay listed under Rattus norvegicus [8]; 20.6% in the assay filed under Rattus norvegicus [9]; 94.4% in the assay listed under Rattus norvegicus [10]; 64% in the assay filed under Rattus norvegicus [11]; 111% in the assay listed under Rattus norvegicus [12]; 59.8% in the assay filed under Rattus norvegicus [13].

Consider `CCCC1=Cc2cc(OC)c(OC)cc2C1N(C)C` (stereo not drawn), for which the outcome in the assay listed under Rattus norvegicus [1] was inactive. For the same compound, the Activity in the assay listed under Rattus norvegicus [2] came to 49.1%; in the assay listed under Rattus norvegicus [3], 110%; in the assay filed under Rattus norvegicus [4] it was 99.7%; in the assay listed under Rattus norvegicus [5], 61.7%; in the assay filed under Rattus norvegicus [6], 99.3%; in the assay filed under Rattus norvegicus [7], 104%. Further, the Activity in the assay listed under Rattus norvegicus [8] was 43.6%; in the assay listed under Rattus norvegicus [9] it was 42.7%; in the assay listed under Rattus norvegicus [10], 96.6%; in the assay filed under Rattus norvegicus [11], 56.7%; in the assay listed under Rattus norvegicus [12] it was 104%; in the assay listed under Rattus norvegicus [13], 80.7%.
